Measurements reported in ChEMBL document CHEMBL1139366, “Non-peptide macrocyclic histone deacetylase inhibitors” (J Med Chem, 2009).

Columns and labels:
HMEC = experiment: Cytotoxicity against HMEC after 72 hrs by trypan blue exclusion assay; assay type: ADME, cell-based; conditions: Homo sapiens
[1] = Cytotoxicity against human primary lung fibroblasts after 72 hrs by trypan blue exclusion assay; assay type: ADME, cell-based; conditions: Fibroblast
[2] = target: Histone deacetylase (HDAC1 and HDAC2) (Homo sapiens, UniProt Q13547+Q92769); experiment: Inhibition of HDAC1/2 from human HeLa cells nuclear extract by cell free fluorimetric assay; assay type: cell-based
SK-MES-1 = experiment: Cytotoxicity against human SKMES1 cells after 72 hrs by trypan blue exclusion assay; assay type: functional, cell-based; conditions: SK-MES-1, 72 h
DU-145 = experiment: Cytotoxicity against human DU145 cells after 72 hrs by trypan blue exclusion assay; assay type: functional, cell-based; conditions: DU-145, 72 h
Outline: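 DU-145 prostate cancer cells kept in recommended complete medium at 37 °C, 5% CO₂, passaged 24 h before dosing. Compounds taken from 10 mM DMSO stocks and diluted in DMSO plus fresh medium, final DMSO 0.1%; control wells got fresh medium only. Viability read by trypan blue staining after 72 h. EC₅₀ = concentration giving 50% loss of viability, from duplicate of four simultaneous experiments.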

NCI-H69 = experiment: Cytotoxicity against human NCI-H69 cells after 72 hrs by trypan blue exclusion assay; assay type: functional, cell-based; conditions: NCI-H69, 72 h
Histone deacetylase 8 = target: T1, Histone deacetylase 8 (Homo sapiens, UniProt Q9BY41); experiment: Inhibition of HDAC8 from human HeLa cells nuclear extract by cell free fluorimetric assay
T1 sequence (Q9BY41 whole entry): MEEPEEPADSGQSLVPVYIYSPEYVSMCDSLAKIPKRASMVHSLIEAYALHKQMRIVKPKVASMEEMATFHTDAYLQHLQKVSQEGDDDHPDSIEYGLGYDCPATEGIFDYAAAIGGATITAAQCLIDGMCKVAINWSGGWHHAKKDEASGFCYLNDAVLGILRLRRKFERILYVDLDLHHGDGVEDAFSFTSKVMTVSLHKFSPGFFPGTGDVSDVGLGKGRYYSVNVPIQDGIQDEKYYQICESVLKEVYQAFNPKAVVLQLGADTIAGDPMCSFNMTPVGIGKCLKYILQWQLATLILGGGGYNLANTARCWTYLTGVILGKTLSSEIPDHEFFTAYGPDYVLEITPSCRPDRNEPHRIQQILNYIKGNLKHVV

For CC[C@H]1OC(=O)[C@H](C)[C@@H](O[C@H]2C[C@@](C)(OC)[C@@H](O)[C@H](C)O2)[C@H](C)[C@@H](O[C@@H]2O[C@H](C)C[C@H](N(C)Cc3ccc(-c4cn(CCCCCC(=O)NO)nn4)cc3)[C@H]2O)[C@](C)(O)C[C@@H](C)CN(C)[C@H](C)[C@@H](O)[C@]1(C)O, which EC50 (HMEC) is on record?
The EC50 was > 10 µM.

What about the EC50 [1] of the same compound?
Its EC50 is > 10 µM.

And the IC50 [2]?
The IC50 was 0.0916 µM.

What about the EC50 (SK-MES-1) of the same compound?
Its EC50 is 1.79 µM.

What about the EC50 (DU-145) of the same compound?
Its EC50 is 1.45 µM.

And the EC50 (NCI-H69)?
The EC50 was 1.92 µM.

What about the IC50 (Histone deacetylase 8) of the same compound?
Its IC50 is 4.73 µM.

For CC[C@H]1OC(=O)[C@H](C)[C@@H](O)[C@H](C)[C@@H](O[C@@H]2O[C@H](C)C[C@H](N(C)Cc3ccc(-c4cn(CCCCCC(=O)NO)nn4)cc3)[C@H]2O)[C@](C)(OC)C[C@@H](C)C(=O)[C@H](C)[C@@H](O)[C@]1(C)O, which EC50 (HMEC) is on record?
Its EC50 is > 10 µM.

What about the EC50 [1] of the same compound?
The EC50 was > 10 µM.

And the IC50 [2]?
Its IC50 is 0.0443 µM.

And the EC50 (SK-MES-1)?
Its EC50 is 1.95 µM.

And the EC50 (DU-145)?
Its EC50 is 3.29 µM.

What about the EC50 (NCI-H69) of the same compound?
The EC50 was 1.92 µM.

What does the source list for CC[C@H]1OC(=O)[C@H](C)[C@@H](O[C@H]2C[C@@](C)(OC)[C@@H](O)[C@H](C)O2)[C@H](C)[C@@H](O[C@@H]2O[C@H](C)C[C@H](N(C)Cc3ccc(-c4cn(CCCCCCCC(=O)NO)nn4)cc3)[C@H]2O)[C@](C)(O)C[C@@H](C)CN(C)[C@H](C)[C@@H](O)[C@]1(C)O?
EC50 (HMEC): > 10 µM; EC50 [1]: > 10 µM; IC50 [2]: 0.0589 µM; EC50 (SK-MES-1): 4.89 µM; EC50 (DU-145): 5.89 µM; EC50 (NCI-H69): 4.56 µM; IC50 (Histone deacetylase 8): 7.13 µM

What does the source list for CC[C@H]1OC(=O)[C@H](C)[C@@H](O)[C@H](C)[C@@H](O[C@@H]2O[C@H](C)C[C@H](N(C)Cc3ccc(-c4cn(CCCCCCCC(=O)NO)nn4)cc3)[C@H]2O)[C@](C)(O)C[C@@H](C)CN(C)[C@H](C)[C@@H](O)[C@]1(C)O?
EC50 (HMEC): > 10 µM; EC50 [1]: > 10 µM; IC50 [2]: 0.0724 µM; EC50 (SK-MES-1): 4.67 µM; EC50 (DU-145): 5.68 µM; EC50 (NCI-H69): 3.99 µM; IC50 (Histone deacetylase 8): 6.78 µM

For CC[C@H]1OC(=O)[C@H](C)[C@@H](O[C@H]2C[C@@](C)(OC)[C@@H](O)[C@H](C)O2)[C@H](C)[C@@H](O[C@@H]2O[C@H](C)C[C@H](N(C)Cc3ccc(-c4cn(CCCCCCCCC(=O)NO)nn4)cc3)[C@H]2O)[C@](C)(OC)C[C@@H](C)C(=O)[C@H](C)[C@@H](O)[C@]1(C)O, which EC50 (HMEC) is on record?
The EC50 was > 10 µM.

And the EC50 [1]?
Its EC50 is > 10 µM.

What about the IC50 [2] of the same compound?
The IC50 was 0.1698 µM.

And the EC50 (SK-MES-1)?
The EC50 was 7.12 µM.

What about the EC50 (DU-145) of the same compound?
The EC50 was 8.14 µM.

What about the EC50 (NCI-H69) of the same compound?
The EC50 was 7.29 µM.

Which EC50 (HMEC) does the source give for CC[C@H]1OC(=O)[C@H](C)[C@@H](O[C@H]2C[C@@](C)(OC)[C@@H](O)[C@H](C)O2)[C@H](C)[C@@H](O[C@@H]2O[C@H](C)C[C@H](N(C)Cc3ccc(-c4cn(CCCCCCCC(=O)NO)nn4)cc3)[C@H]2O)[C@](C)(OC)C[C@@H](C)C(=O)[C@H](C)[C@@H](O)[C@]1(C)O here?
The EC50 was > 10 µM.

And the EC50 [1]?
The EC50 was > 10 µM.

What about the IC50 [2] of the same compound?
The IC50 was 0.0556 µM.

And the EC50 (SK-MES-1)?
The EC50 was 4.89 µM.

What about the EC50 (DU-145) of the same compound?
Its EC50 is 6.97 µM.

And the EC50 (NCI-H69)?
Its EC50 is 5.67 µM.

For CC[C@H]1OC(=O)[C@H](C)[C@@H](O[C@H]2C[C@@](C)(OC)[C@@H](O)[C@H](C)O2)[C@H](C)[C@@H](O[C@@H]2O[C@H](C)C[C@H](N(C)Cc3ccc(NC(=O)CCCCCCC(=O)NO)cc3)[C@H]2O)[C@](C)(O)C[C@@H](C)CN(C)[C@H](C)[C@@H](O)[C@]1(C)O [AZITHROMYCINARYLALKYLHYDROXAMIC ACID], which IC50 [2] is on record?
Its IC50 is 0.1071 µM.

And the EC50 (DU-145)?
The EC50 was > 25 µM.

For CC[C@H]1OC(=O)[C@H](C)[C@@H](O)[C@H](C)[C@@H](O[C@@H]2O[C@H](C)C[C@H](N(C)Cc3ccc(-c4cn(CCCCCC(=O)NO)nn4)cc3)[C@H]2O)[C@](C)(O)C[C@@H](C)CN(C)[C@H](C)[C@@H](O)[C@]1(C)O, which EC50 (HMEC) is on record?
The EC50 was > 10 µM.

What about the EC50 [1] of the same compound?
Its EC50 is > 10 µM.

What about the IC50 [2] of the same compound?
Its IC50 is 0.0888 µM.

What about the EC50 (SK-MES-1) of the same compound?
Its EC50 is 1.68 µM.

What about the EC50 (DU-145) of the same compound?
Its EC50 is 1.24 µM.

And the EC50 (NCI-H69)?
The EC50 was 1.77 µM.

And the IC50 (Histone deacetylase 8)?
The IC50 was 3.74 µM.

What does the source list for CC[C@H]1OC(=O)[C@H](C)[C@@H](O)[C@H](C)[C@@H](O[C@@H]2O[C@H](C)C[C@H](N(C)Cc3ccc(NC(=O)CCCCCCC(=O)NO)cc3)[C@H]2O)[C@](C)(O)C[C@@H](C)CN(C)[C@H](C)[C@@H](O)[C@]1(C)O [DESCLASINOSE AZITHROMYCINARYLALKYL HYDROXAMATE]?
IC50 [2]: 0.1098 µM; EC50 (DU-145): < 25 µM

With CC[C@H]1OC(=O)[C@H](C)[C@@H](O[C@H]2C[C@@](C)(OC)[C@@H](O)[C@H](C)O2)[C@H](C)[C@@H](O[C@@H]2O[C@H](C)C[C@H](N(C)Cc3ccc(-c4cn(CCCCCCCCCC(=O)NO)nn4)cc3)[C@H]2O)[C@](C)(O)C[C@@H](C)CN(C)[C@H](C)[C@@H](O)[C@]1(C)O as the compound, how does the IC50 [2] read?
Its IC50 is 0.2267 µM.

With CC[C@H]1OC(=O)[C@H](C)[C@@H](O[C@H]2C[C@@](C)(OC)[C@@H](O)[C@H](C)O2)[C@H](C)[C@@H](O[C@@H]2O[C@H](C)C[C@H](N(C)Cc3ccc(-c4cn(CCCCCC(=O)NO)nn4)cc3)[C@H]2O)[C@](C)(OC)C[C@@H](C)C(=O)[C@H](C)[C@@H](O)[C@]1(C)O as the compound, how does the EC50 (HMEC) read?
Its EC50 is > 10 µM.

And the EC50 [1]?
The EC50 was > 10 µM.

And the IC50 [2]?
Its IC50 is 0.037 µM.

And the EC50 (SK-MES-1)?
The EC50 was 2.15 µM.

What about the EC50 (DU-145) of the same compound?
The EC50 was 2.98 µM.

What about the EC50 (NCI-H69) of the same compound?
The EC50 was 2.67 µM.

For O=C(CCCCCCC(=O)Nc1ccccc1)NO [VORINOSTAT], which EC50 (DU-145) is on record?
Its EC50 is 2.12 µM.

For CC[C@H]1OC(=O)[C@H](C)[C@@H](O[C@H]2C[C@@](C)(OC)[C@@H](O)[C@H](C)O2)[C@H](C)[C@@H](O[C@@H]2O[C@H](C)C[C@H](N(C)Cc3ccc(-c4cn(CCCCCCCCCC(=O)NO)nn4)cc3)[C@H]2O)[C@](C)(OC)C[C@@H](C)C(=O)[C@H](C)[C@@H](O)[C@]1(C)O, which IC50 [2] is on record?
The IC50 was 0.2234 µM.

What does the source list for CC[C@H]1OC(=O)[C@H](C)[C@@H](O[C@H]2C[C@@](C)(OC)[C@@H](O)[C@H](C)O2)[C@H](C)[C@@H](O[C@@H]2O[C@H](C)C[C@H](N(C)Cc3ccc(-c4cn(CCCCCCCCC(=O)NO)nn4)cc3)[C@H]2O)[C@](C)(O)C[C@@H](C)CN(C)[C@H](C)[C@@H](O)[C@]1(C)O?
EC50 (HMEC): > 10 µM; EC50 [1]: > 10 µM; IC50 [2]: 0.1455 µM; EC50 (SK-MES-1): 7.54 µM; EC50 (DU-145): > 10 µM; EC50 (NCI-H69): 8.45 µM; IC50 (Histone deacetylase 8): 11.1 µM

Which results are given for CC[C@H]1OC(=O)[C@H](C)[C@@H](O)[C@H](C)[C@@H](O[C@@H]2O[C@H](C)C[C@H](N(C)Cc3ccc(-c4cn(CCCCCCCC(=O)NO)nn4)cc3)[C@H]2O)[C@](C)(OC)C[C@@H](C)C(=O)[C@H](C)[C@@H](O)[C@]1(C)O?
EC50 (HMEC): > 10 µM; EC50 [1]: > 10 µM; IC50 [2]: 0.123 µM; EC50 (SK-MES-1): 4.45 µM; EC50 (DU-145): 5.78 µM; EC50 (NCI-H69): 5.09 µM
